This is a sample that favours compounds with a hit; in the whole collection about 1.2% have one here.
A1 inh: caspase 3/7 activation in MEF A1-2A-BIM cells, primary screen, A1 inhibitor project, cell-based, luminescence, HTS; caspase activation, % (test concentration not listed); 330,000 compounds, 0.066% hits; Caspase-Glo 3/7 luminescence, 3 h; percent of clofoctol response, vehicle zero;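 active means over half of replicate activation scores above 10%, or exactly half above 10 with the replicate mean above 10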
MsrA act: bovine MsrA enzyme activators, primary screen, biochemical, absorbance, HTS; purified bovine MsrA, absorbance read-out; activation, % at 10.6 µM; Methionine sulfoxide reductase A (Bos taurus); 360,000 compounds, 0.3% hits; in the data active means activation above about 7.5%;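 further: 0% = vehicle and 100% = reference activator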
proCasp7 act: procaspase-7 activators, primary screen, counter-screen for procaspase-3 activator project, biochemical, absorbance, HTS, human | recombinant procaspase-7, Ac-DEVD-pNA absorbance 405 nm; D23A/D198A/D206A triple mutant, cannot self-cleave; scale: DMSO 0, 5 µM enzyme 100 | Caspase-7 (Homo sapiens), P55210 | activation, % at 8.5 µM | 330,000 compounds, 0.093% hits;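 active means percent activation above the screen-wide mean plus 3 SD, cut at about 25% in these data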
Target sequence (P55210 whole entry D23A/D198A/D206A): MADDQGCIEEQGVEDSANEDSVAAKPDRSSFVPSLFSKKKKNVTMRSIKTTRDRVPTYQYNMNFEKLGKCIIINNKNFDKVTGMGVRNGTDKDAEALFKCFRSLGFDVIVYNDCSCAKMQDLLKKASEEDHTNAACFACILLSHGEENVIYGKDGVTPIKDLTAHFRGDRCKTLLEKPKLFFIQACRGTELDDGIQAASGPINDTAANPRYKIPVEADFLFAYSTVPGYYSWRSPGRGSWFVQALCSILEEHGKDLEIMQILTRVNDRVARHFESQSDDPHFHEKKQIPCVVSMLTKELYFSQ
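Assay system: Uncleavable procaspase-7 mutant enzyme | Input: 2 µM procaspase-7 mutant as dispensed | Timing: 1 h compound preincubation, 2 h substrate cleavage, 25 °C | Repeats: One well per compound | Control set: DMSO wells as 0%, DMSO with 5 µM added PC-7 as 100% | Technique: Epi-absorbance of released pNA at 405 nm, two timepoints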
procasp3 activ: activators of human procaspase-3 D3A mutant, primary screen, biochemical, absorbance, PC-3 D3A mutant, single concentration; AID 463141, 2010; Caspase-3 (Homo sapiens), P42574; recombinant procaspase-3 D3A, Ac-DEVD-pNA absorbance 405 nm; activation, % at 8.5 µM; 330,000 compounds, 0.11% hits;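 active means activation above the mean of all tested compounds plus 3 SD, cut at about 21% in these data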;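 further: 0% = DMSO alone and 100% = DMSO wells spiked with extra 5 µM PC-3 D3A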
Target sequence (P42574 whole entry D9A/D28A/D175A): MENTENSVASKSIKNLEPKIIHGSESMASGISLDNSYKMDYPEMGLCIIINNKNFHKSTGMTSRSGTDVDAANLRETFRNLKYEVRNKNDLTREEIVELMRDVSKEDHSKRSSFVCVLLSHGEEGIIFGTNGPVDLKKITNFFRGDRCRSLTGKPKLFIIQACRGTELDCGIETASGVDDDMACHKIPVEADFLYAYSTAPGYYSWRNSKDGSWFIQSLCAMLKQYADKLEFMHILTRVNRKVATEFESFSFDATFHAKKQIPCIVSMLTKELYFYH
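Assay system: Procaspase-3 D3A mutant, all three cleavage aspartates alanine. Buffer or medium: Zinc-free HEPES saline buffer with Triton X-100. Times: 1 h compound preincubation, 2 h substrate hydrolysis at 25 °C. Measured by: 405 nm absorbance of p-nitroaniline, reads at 0 and 120 min. Read-out basis: percent activation relative to control range. Replicates: singlicate.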
MsrA inhibitor: bovine MsrA enzyme inhibitors, primary screen, biochemical, absorbance, HTS. AID 651718, 2012. 360,000 compounds, 0.75% hits. purified bovine MsrA, absorbance read-out. inhibition, % at 15.5 µM; in the data active means inhibition above about 4.5%;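 further: 0% = vehicle wells with enzyme and 100% = reference inhibitor wells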
proCasp7 act trip: procaspase-7 activators, counter-screen for procaspase-3 activator project, biochemical, absorbance, triplicate, human; shares compounds with procasp3 activ; recombinant procaspase-7, Ac-DEVD-pNA absorbance; asp23/198/206-to-Ala mutant, cannot self-cleave; activation, % at 8.5 µM; 210 tested, under 10 active;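 active means mean activation above a set limit taken from an earlier procaspase-7 screen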;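 further: 0% = DMSO wells and 100% = DMSO plus 5 µM procaspase-7 enzyme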
procasp3 conf: activators of human procaspase-3 D3A mutant, confirmation, biochemical, absorbance, PC-3 D3A mutant, triplicate | shares compounds with procasp3 activ | recombinant PC-3 D3A, Ac-DEVD-pNA absorbance 405 nm; 100% is higher-enzyme control | activation, % at 8.5 µM | 210 compounds, 10% hits;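 active means mean activation above a set limit carried over from the earlier primary screen, cut at about 22% in these data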
Numbers without * were called inactive; · = no result shown.

SMILES | A1 inh | MsrA act | proCasp7 act | procasp3 activ | MsrA inhibitor | proCasp7 act trip | procasp3 conf
O=C(CSc1nnnn1-c1ccccc1)Nc1ccc(Cl)cc1 | 0.7 | -3.4 | 13.0 | 27.2* | 0.7 | 0.8 | 4.0
C=CCN1C(C(=O)OCC)CSCCS1(=O)=O (configuration not stated) | · | · | · | · | -1.5 | · | ·
CC(Sc1nncs1)C(=O)Nc1ccc2c(c1)OCCO2 (configuration not stated) | -0.3 | -13.7 | 3.2 | 22.0* | -0.1 | -0.5 | 6.9
Cn1cc(CCOCc2ccc(Br)cc2)c2ccccc21 | · | · | · | · | 1.1 | · | ·
CCCn1c(C)c(CC(=O)Nc2ccc(N(C)c3ccccn3)cc2)c2ccccc21 | · | · | · | · | 0.5 | · | ·
O=c1c2ccccc2c(-c2ccccc2)nn1-c1cc(Cl)cc(Cl)c1 | 0.4 | -3.0 | 2.7 | 22.1* | -1.1 | 3.4 | 6.0
CC1(C)OC(=O)C2=C(C[C@@H](CCc3ccccc3)O[C@H]2CCc2cccc(Cl)c2)O1 | · | -2.7 | · | · | -0.5 | · | ·
N=c1c(S(=O)(=O)c2ccccc2)cc2c(=O)n3ccccc3nc2n1C1CCCC1 | -0.4 | -12.2 | -17.0 | 30.1* | 2.9 | -22.0 | -14.1
O=S1(=O)N[C@@H](Cc2ccccc2)COc2cc(N3CCOCC3)ccc21 | · | · | · | · | 0.2 | · | ·
COc1ccc(OC)c(C2C(C(=O)Nc3nc4ccccc4s3)=C(C)NC3=C2C(=O)CCC3)c1 (configuration not stated) | 1.4 | -3.4 | -4.3 | -2.6 | 0.3 | · | ·
COc1ccc(C2CC(c3ccc(Cl)cc3)=NN2c2ccc(S(N)(=O)=O)cc2)cc1 (configuration not stated) | · | -1.3 | 8.5 | 33.1* | 2.4 | -23.1 | -11.9
CCOc1ccc(-c2c(C(=O)N/N=C/c3ccc(C)s3)nnn2-c2nonc2N)cc1 | 1.4 | -7.2 | -6.4 | 25.7* | · | -3.0 | -3.6
S=C1NC[C@H](Cc2ccccc2)N1CC1CCN(CCCC2CCCCC2)CC1 | · | · | · | · | -0.2 | · | ·
COCCN(CCOC)C(=O)[C@H](CCc1ccccc1)NC(=O)[C@H]1O[C@@H](n2cnc3c(N)ncnc32)[C@H](O)[C@@H]1O | · | · | · | · | 1.3 | · | ·
CCn1c(NCc2cccc(OC)c2OC)nc2ccccc21 | -0.5 | -1.0 | 17.5 | 22.1* | 1.0 | 4.2 | 1.7
O=C(CCNS(=O)(=O)c1ccccc1C(F)(F)F)NCCCc1ccccc1 | · | -2.1 | 10.9 | 2.1 | -0.5 | · | ·
CN(C)/C=N/C1=C(C#N)C(c2ccc(Br)cc2)c2ccc3ccccc3c2O1 (configuration not stated) | -0.1 | 0.3 | 13.5 | 28.7* | 2.2 | -22.0 | -9.7
Oc1c(Br)cc(Br)cc1/C=N/NC(=S)N[C@H]1CC2C=CC1C2 (some centres not stated) | -0.1 | -5.8 | 19.2 | 23.1* | 0.2 | 19.1 | 30.5*
O=C1CC(C(=O)Nc2ccc(Cl)c(Cl)c2)S/C(=N\N=C\c2ccco2)N1 (configuration not stated) | 0.1 | -3.1 | 8.0 | -4.4 | 0.5 | · | ·
N#C/C(=C(/O)c1cc2ccccc2o1)c1nc2ccccc2s1 | -5.7 | -2.1 | -3.1 | -0.3 | -0.1 | · | ·
c1ccc(C2=NN(c3ccccc3)C(c3ccco3)C2)cc1 (configuration not stated) | 0.3 | -3.9 | 23.9 | 26.2* | -0.9 | -20.2 | -15.2
Cc1ccc(S(=O)(=O)Nc2ccc(-c3nc4ccc(C)cc4s3)cc2)cc1 | -0.1 | -1.9 | 22.9 | 22.5* | 2.4 | 13.2 | 13.1
Cc1ccc(NC(=O)CN2CCC(C(=O)c3ccc(F)cc3)CC2)cc1 | 0.7 | 0.8 | 8.5 | 38.2* | -0.3 | 1.8 | 4.9
COc1ccc(-c2ccc(C#N)c(SCC(=O)OCc3ccccc3)n2)cc1OC | -0.4 | 4.5 | 9.7 | 34.2* | 2.5 | 3.9 | 6.4
Cc1ccc(S(=O)(=O)Oc2ccc(/C=C(/NC(=O)c3ccccc3)C(=O)O)cc2)cc1 | -0.4 | -10.9 | 0.5 | 56.5* | 0.0 | 3.1 | 4.1
SMILES | A1 inh | MsrA act | proCasp7 act | procasp3 activ | MsrA inhibitor | proCasp7 act trip | procasp3 conf
CCOC(=O)c1cccc(NC(=O)COC)c1 | -0.2 | -2.9 | 8.8 | -0.5 | 0.1 | · | ·
Cc1c(CCC(=O)O)c(=O)oc2cc(O)ccc12 | -0.5 | -1.0 | 20.7 | 23.8* | 2.0 | -20.8 | -11.6
Cc1[nH]nc2c1[C@@H](c1ccccc1[N+](=O)[O-])C(C#N)=C(N)O2 | 1.4 | -12.6 | 5.0 | -6.3 | 1.2 | · | ·
O=c1oc2cc(O)ccc2cc1-c1ccccc1 | -13.0 | -4.5 | 20.2 | 18.6 | 2.5 | · | ·
C[C@H](CO)N1C[C@H](C)[C@H](CN(C)C(=O)Nc2ccc3c(c2)OCO3)OCc2cnnn2CCCC1=O | · | · | · | · | 0.3 | · | ·
CCCCn1c(N)c(N(CC)C(=O)C2CCN(C(=O)c3ccccc3C)CC2)c(=O)[nH]c1=O | 1.3 | -2.5 | -2.7 | 3.2 | -1.3 | · | ·
COC(=O)c1cc2c(c3c4cc(F)ccc4n(S(=O)(=O)c4ccc(C)cc4)c13)C(=O)N(Cc1ccc(C(F)(F)F)cc1)C2 | · | · | · | · | -0.6 | · | ·
COc1cc(/C=N/N2C(=O)C3C4C=CC(CC4)C3C2=O)ccc1O (configuration not stated) | 0.8 | -5.9 | 0.4 | 2.9 | 2.8 | · | ·
CC(NC(=O)c1cc2cc([N+](=O)[O-])ccc2oc1=O)C1CCCO1 (configuration not stated) | 0.6 | -4.3 | 20.9 | 22.1* | 1.5 | 21.5 | 32.0*
O=C(Nc1cc(S(=O)(=O)N2CCOCC2)ccc1N1CCOCC1)c1ccccc1F | -0.1 | -2.8 | -2.3 | 22.9* | -0.1 | 2.1 | 3.0
O=c1[nH]c2ccccc2nc1-c1cccs1 | -1.8 | -7.1 | 0.7 | 34.4* | 1.8 | -21.7 | -14.0
CCOC(=O)c1cc(-c2ccc(/C=C3/C(=O)NC(=O)C(C#N)=C3C)o2)ccc1Cl | -0.3 | -10.5 | 0.5 | -2.4 | -0.4 | · | ·
CC(=O)c1ccc(-c2cccs2)s1 | -0.6 | -2.7 | 24.2 | 29.3* | 3.8 | -20.0 | -13.4
COc1ccc(-n2c(CCc3ccccc3)nnc2SCC(=O)NCc2ccccc2)cc1 | -0.1 | -6.8 | -4.2 | 59.2* | 0.0 | -0.1 | 3.8
CCC(C)NC(=O)CNC(=O)c1nn(-c2ccc(OC)c(Cl)c2)c(=O)c2ccccc12 (configuration not stated) | -0.6 | -0.9 | 2.6 | 21.7* | -0.2 | 3.3 | 2.8
